Source: ChEMBL document CHEMBL1154874, “6-Substituted 2-(N-trifluoroacetylamino)imidazopyridines induce cell cycle arrest and apoptosis in SK-LU-1 human cancer cell line” (Eur J Med Chem, 2010)
pIC50: −log10 of the molar value. Activity calls are given as the source filed them. The calls are words filed in the database; no cut-off is given here.

Experiments:
U-251 [1] = experiment: Cytotoxicity against human U251 cells assessed as cell growth inhibition at 50 uM after 48 hrs by SRB assay; assay type: functional; conditions: U-251, 48 h, read-out: GI
Procedure, shortened: (§1)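 Cells in RPMI-1640/10% FBS/2 mM L-glutamine at 37 °C, 5% CO₂, seeded at 5000 cells/well and treated 24 h later for 48 h. Growth read by SRB (TCA fixation, 0.4% SRB, Tris solubilization, OD 515 nm).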

PC-3 [2] = experiment: Cytotoxicity against human PC3 cells assessed as cell growth inhibition at 50 uM after 48 hrs by SRB assay; assay type: functional; conditions: PC-3, 48 h, read-out: GI; procedure, shortened: as §1
K562 [3] = experiment: Cytotoxicity against human K562 cells assessed as cell growth inhibition at 50 uM after 48 hrs by SRB assay; assay type: functional; conditions: K562, 48 h, read-out: GI; procedure, shortened: as §1
HCT-15 [4] = experiment: Cytotoxicity against human HCT15 cells assessed as cell growth inhibition at 50 uM after 48 hrs by SRB assay; assay type: functional; conditions: for inhibition of growth at 50 µM: HCT-15, 48 h, read-out: GI; procedure, shortened: as §1
MCF7 [5] = experiment: Cytotoxicity against human MCF7 cells assessed as cell growth inhibition at 50 uM after 48 hrs by SRB assay; assay type: functional; conditions: MCF7, 48 h, read-out: GI; procedure, shortened: as §1
SK-LU-1 [6] = experiment: Cytotoxicity against human SK-LU-1 cells assessed as cell growth inhibition at 50 uM after 48 hrs by SRB assay; assay type: functional; conditions: SK-LU-1, 48 h, read-out: GI; procedure, shortened: as §1
U-251 [7] = experiment: Cytotoxicity against human U251 cells after 48 hrs by SRB assay; assay type: functional, cell-based; conditions: U-251, 48 h
Procedure, shortened: (§2)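 Compounds dissolved in DMSO. Cells grown in RPMI-1640 with 10% FBS and 2 mM L-glutamine at 37 °C under 5% CO₂. Seeded from 70% confluent flasks at 5000 cells/well, treated 24 h after seeding for 48 h. Fixed in situ with cold 50% TCA for 1 h at 4 °C, stained with 0.4% SRB, dye solubilized in 10 mM unbuffered Tris base, OD read at 515 nm.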

K562 [8] = experiment: Cytotoxicity against human K562 cells after 48 hrs by SRB assay; assay type: functional, cell-based; conditions: K562, 48 h; procedure, shortened: as §2
HCT-15 [9] = experiment: Cytotoxicity against human HCT15 cells after 48 hrs by SRB assay; assay type: functional, cell-based; conditions: HCT-15, 48 h; procedure, shortened: as §2
MCF7 [10] = experiment: Cytotoxicity against human MCF7 cells after 48 hrs by SRB assay; assay type: functional, cell-based; conditions: MCF7, 48 h; procedure, shortened: as §2
SK-LU-1 [11] = experiment: Cytotoxicity against human SK-LU-1 cells after 48 hrs by SRB assay; assay type: functional, cell-based; conditions: SK-LU-1, 48 h; procedure, shortened: as §2
PC-3 [12] = experiment: Cytotoxicity against human PC3 cells after 48 hrs by SRB assay; assay type: functional, cell-based; conditions: PC-3, 48 h; procedure, shortened: as §2
MCF7 [13] = experiment: Cell cycle arrest in human MCF7 cells assessed as accumulation at G0/G1 phase at 2 times IC50 concentration after 24 hrs using propidium iodide staining by flow cytometry relative to control; assay type: functional
Procedure, shortened: (§3)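 Log-phase cells seeded in RPMI-1640 + 10% FBS at 1×10⁶ per 10 cm dish, attached 24 h at 37 °C, then exposed to compound (DMSO solvent control) for 24 h. Harvested with PBS-EDTA, washed, fixed in ice-cold 70% ethanol at −20 °C for 24–48 h, stained with propidium iodide and analysed by FACScan flow cytometry. Three independent experiments, mean ± SD; P < 0.05 versus DMSO.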

MCF7 [14] = experiment: Cell cycle arrest in human MCF7 cells assessed as accumulation at S phase at 2 times IC50 concentration after 24 hrs using propidium iodide staining by flow cytometry relative to control; assay type: functional; procedure, shortened: as §3
MCF7 [15] = experiment: Cell cycle arrest in human MCF7 cells assessed as accumulation at G2/M phase at 2 times IC50 concentration after 24 hrs using propidium iodide staining by flow cytometry relative to control; assay type: functional; procedure, shortened: as §3
SK-LU-1 [16] = experiment: Cell cycle arrest in human SK-LU-1 cells assessed as accumulation at G0/G1 phase at 2 times IC50 concentration after 24 hrs using propidium iodide staining by flow cytometry relative to control; assay type: functional; procedure, shortened: as §3
SK-LU-1 [17] = experiment: Cell cycle arrest in human SK-LU-1 cells assessed as accumulation at S phase at 2 times IC50 concentration after 24 hrs using propidium iodide staining by flow cytometry relative to control; assay type: functional; procedure, shortened: as §3
SK-LU-1 [18] = experiment: Cell cycle arrest in human SK-LU-1 cells assessed as accumulation at G2/M phase at 2 times IC50 concentration after 24 hrs using propidium iodide staining by flow cytometry relative to control; assay type: functional; procedure, shortened: as §3
SK-LU-1 [19] = experiment: Induction of apoptosis in human SK-LU-1 cells assessed as early apoptotic cells at 2 times IC50 concentration after 48 hrs using annexin V-propidium iodide staining by flow cytometry; assay type: functional, cell-based
Procedure, shortened: (§4)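 SK-LU-1 cells treated 48 h with compounds at 2×IC50 or with DMSO as control. Labelled with FITC-annexin V and propidium iodide in binding buffer and analysed on a FACScan flow cytometer. Annexin V-only cells were scored as early apoptotic and annexin V/PI double-stained cells as late apoptotic. Values are means of three independent experiments.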

SK-LU-1 [20] = experiment: Induction of apoptosis in human SK-LU-1 cells assessed as late apoptotic cells at 2 times IC50 concentration after 48 hrs using annexin V-propidium iodide staining by flow cytometry; assay type: functional, cell-based; procedure, shortened: as §4
SK-LU-1 [21] = experiment: Induction of apoptosis in human SK-LU-1 cells assessed as appearance of phosphatidylserine residues at 2 times IC50 concentration after 48 hrs by flow cytometry; assay type: functional; procedure, shortened: as §4

Structure (SMILES) | inhibition of growth at 50 µM (U-251 [1]) [%] | inhibition of growth at 50 µM (PC-3 [2]) [%] | inhibition of growth at 50 µM (K562 [3]) [%] | inhibition of growth at 50 µM (HCT-15 [4]) [%] | inhibition of growth at 50 µM (MCF7 [5]) [%] | inhibition of growth at 50 µM (SK-LU-1 [6]) [%] | pIC50 (U-251 [7]) | pIC50 (K562 [8]) | pIC50 (HCT-15 [9]) | pIC50 (MCF7 [10]) | pIC50 (SK-LU-1 [11]) | pIC50 (PC-3 [12]) | Activity (MCF7 [13]) [%] | Activity (MCF7 [14]) [%] | Activity (MCF7 [15]) [%] | Activity (SK-LU-1 [16]) [%] | Activity (SK-LU-1 [17]) [%] | Activity (SK-LU-1 [18]) [%] | Activity (SK-LU-1 [21]) [%] | also measured
O=C(c1ccc(C(F)(F)F)c(F)c1)c1ccc2nc(NC(=O)C(F)(F)F)cn2c1 | 38.4 | 32.6 | 50.1 | 59.2 | 56.5 | 48.3 | 4.07 | 4.08 | 4.24 | 4.29 | 4.24 |  |  |  |  |  |  |  |  | 
O=C(c1ccc2nc(NC(=O)C(F)(F)F)cn2c1)c1ccc(C(F)(F)F)cc1F | 80.1 | 92.6 | 90.2 | 100 | 97.2 | 100 | 4.28 | 4.25 | 4.60 | 4.60 | 4.45 | 4.55 |  |  |  |  |  |  |  | 
Cn1cc(C(=O)c2ccc3nc(NC(=O)C(F)(F)F)cn3c2)c2ccccc21 | 92.7 | 63.7 | 95.5 | 78 | 80.4 | 69.2 | 4.56 | 4.26 | 4.19 | 4.35 | 4.61 |  | 70.6 | 6.3 | 20.2 | 32.9 | 14.7 | 47.5 | 24.1 | Activity (SK-LU-1 [19]): Active; Activity (SK-LU-1 [20]): Active
Cc1ccc(C(=O)c2ccc3nc(NC(=O)C(F)(F)F)cn3c2)cc1F | 37.9 | 30.7 | 52.2 | 65.5 | 57.3 | 81.5 |  |  |  |  |  |  | 63.5 | 14.5 | 18.1 | 22.6 | 16.2 | 60.6 | 39.5 | 
Cn1cnc2c(NCc3ccccc3)nc(NCCO)nc21 [OLOMOUCINE] | 32 | 22.7 | 19.8 | 28.9 | 37.6 | 36.9 | 4.09 | 4.05 | 4.20 | 4.25 | 4.17 | 4.09 | 60.6 | 15 | 23.2 | 44.2 | 19.7 | 31.8 |  | 
Cc1ccc(F)c(C(=O)c2ccc3nc(NC(=O)C(F)(F)F)cn3c2)c1 | 61.5 | 59.2 | 92.6 | 91.2 | 66.3 | 71.7 | 4.28 | 4.96 | 4.98 | 4.97 | 4.95 | 4.44 | 74 | 7.1 | 13.4 | 10.4 | 21.2 |  | 20 | Activity (SK-LU-1 [19]): Active; Activity (SK-LU-1 [20]): Active
Cn1ccnc1C(=O)c1ccc2nc(NC(=O)C(F)(F)F)cn2c1 | 11.9 | 6.1 | 45.3 |  | 30.8 | 29.2 |  |  |  |  |  |  |  |  |  |  |  |  |  | growth inhibition (GI) (HCT-15 [4]): inactive
O=C(c1ccc2nc(NC(=O)C(F)(F)F)cn2c1)c1cc(C(F)(F)F)ccc1F | 59.3 | 61.5 | 88 | 91.7 | 65.1 | 70.5 |  |  |  |  |  |  |  |  |  |  |  |  |  | 
O=C(Nc1cn2cc(I)ccc2n1)C(F)(F)F | 20.8 | 50.9 | 33.1 | 56.3 | 36.7 | 25.6 |  |  |  |  |  |  |  |  |  |  |  |  |  | 
O=C(c1ccc2nc(NC(=O)C(F)(F)F)cn2c1)c1ncc[nH]1 | 80.2 | 58.1 | 88.3 | 47.8 | 60.7 | 97.5 | 4.42 | 4.29 | 4.25 | 4.37 | 4.60 | 4.28 |  |  |  |  |  |  |  | 
